From ChEMBL document CHEMBL4350961, “Discovery of Pyrrolo[3,2- d]pyrimidin-4-one Derivatives as a New Class of Potent and Cell-Active Inhibitors of P300/CBP-Associated Factor Bromodomain” (J Med Chem, 2019)
Active and inactive are the calls of the source. No cut-off for these calls is given here.

How the values were obtained:
[1] = biological target: Ribosomal protein S6 kinase alpha-2 (Homo sapiens) (UniProt Q15349); experiment: Inhibition of recombinant full-length human Rsk3 at 10 uM using KKKNRTLSVA as substrate measured after 40 mins in presence of [gamma33P]ATP by scintillation counting method
[2] = biological target: 3-phosphoinositide-dependent protein kinase 1 (Homo sapiens) (UniProt O15530); experiment: Inhibition of recombinant human PDK1 (52 to end residues) at 10 uM using PDKtide as substrate measured after 40 mins in presence of [gamma33P]ATP by scintillation counting method
[3] = biological target: Activated CDC42 kinase 1 (Homo sapiens) (UniProt Q07912); experiment: Inhibition of recombinant human ACK1 (1 to 389 residues) at 10 uM using EFPIYDFLPAKKK as substrate measured after 40 mins in presence of [gamma33P]ATP by scintillation counting method
[4] = biological target: cAMP-dependent protein kinase catalytic subunit alpha (Homo sapiens) (UniProt P17612); experiment: Inhibition of recombinant full-length human PKA at 10 uM using Kemptide as substrate measured after 40 mins in presence of [gamma33P]ATP by scintillation counting method
[5] = biological target: Serine/threonine-protein kinase mTOR (Homo sapiens) (UniProt P42345); experiment: Inhibition of recombinant full-length human mTOR at 10 uM measured after 40 mins in presence of [gamma33P]ATP by scintillation counting method
Homo sapiens [6] = species: Homo sapiens; experiment: Inhibition of recombinant human MARK1 T20S mutant (2 to end residues) at 10 uM using KKKVSRSGLYRSPSMPENLNRPR as substrate measured after 40 mins in presence of [gamma33P]ATP by scintillation counting method
[7] = biological target: Transcription intermediary factor 1-alpha (Homo sapiens) (UniProt O15164); experiment: Binding affinity to human partial length TRIM24 (P790 to P977 residues) expressed in bacterial expression system at 1 uM by BROMOscan assay
Summary of the method: (§1)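 BROMOscan bromodomain cross-screen run by an outside service, compound at 1 µM against 32 recombinant bromodomains. Binding given as percent of control.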

[8] = biological target: Macrophage-stimulating protein receptor (Homo sapiens) (UniProt Q04912); experiment: Inhibition of human Ron (983 to end residues) using GGMEDIYFEFMGGKKK as substrate measured after 40 mins in presence of [gamma33P]ATP by scintillation counting method
Summary of the method: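 Kinase panel of 422 kinases screened by Eurofins KinaseProfiler at a single test-compound concentration of 10 µM.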

[9] = biological target: G protein-coupled receptor kinase 3 (Homo sapiens) (UniProt P35626); experiment: Inhibition of recombinant full-length human GRK3 at 10 uM using casein as substrate measured after 40 mins in presence of [gamma33P]ATP by scintillation counting method
[10] = biological target: NUAK family SNF1-like kinase 2 (Homo sapiens) (UniProt Q9H093); experiment: Inhibition of recombinant full-length human NUAK2 at 10 uM using KKKVSRSGLYRSPSMPENLNRPR as substrate measured after 40 mins in presence of [gamma33P]ATP by scintillation counting method
[11] = tested on: Angiopoietin-1 receptor (Homo sapiens), Q02763 [Q939H,Q940H]; experiment: Inhibition of human Tie2 Q939H/Q940H mutant (771 to end residues) using poly(Glu, Tyr) 4:1 as substrate measured after 40 mins in presence of [gamma33P]ATP by scintillation counting method
[12] = biological target: TGF-beta receptor type-2 (Homo sapiens) (UniProt P37173); experiment: Inhibition of human TGFBR2 (188 to end residues) using myelin basic protein as substrate measured after 120 mins in presence of [gamma33P]ATP by scintillation counting method
[13] = biological target: Histone acetyltransferase KAT2A (Homo sapiens, UniProt Q92830); experiment: Binding affinity to human partial length GCN5L2 (E726 to K837 residues) expressed in bacterial expression system at 1 uM by BROMOscan assay; summary of the method: as §1
[14] = biological target: Tyrosine-protein kinase ABL1 (Homo sapiens) (UniProt P00519); experiment: Inhibition of recombinant human ABL (27 to end residues) at 10 uM using EAIYAAPFAKKK as substrate measured after 40 mins in presence of [gamma33P]ATP by scintillation counting method
[15] = biological target: CDK2/Cyclin A2 (Homo sapiens) (UniProt P24941+P20248); experiment: Inhibition of recombinant full-length human CDK2/cyclinA at 10 uM using histone H1 as substrate measured after 40 mins in presence of [gamma33P]ATP by scintillation counting method; type: protein-complex assay
[16] = biological target: Ephrin type-A receptor 1 (Homo sapiens) (UniProt P21709); experiment: Inhibition of recombinant human EphA1 (568 to end residues) at 10 uM using KKKSPGEYVNIEF as substrate measured after 40 mins in presence of [gamma33P]ATP by scintillation counting method
[17] = biological target: Calcium/calmodulin-dependent protein kinase type II subunit delta (Homo sapiens) (UniProt Q13557); experiment: Inhibition of recombinant full-length human CaMK2delta at 10 uM using calmodulin as substrate measured after 40 mins in presence of [gamma33P]ATP by scintillation counting method
[18] = biological target: Calcium/calmodulin-dependent protein kinase type II subunit alpha (Homo sapiens) (UniProt Q9UQM7); experiment: Inhibition of recombinant full-length human CaMK2alpha at 10 uM using calmodulin as substrate measured after 40 mins in presence of [gamma33P]ATP by scintillation counting method
[19] = biological target: Mitogen-activated protein kinase kinase kinase 5 (Homo sapiens) (UniProt Q99683); experiment: Inhibition of recombinant human ASK1 (649 to 946 residues) at 10 uM using myelin basic protein as substrate measured after 40 mins in presence of [gamma33P]ATP by scintillation counting method
Homo sapiens [20] = species: Homo sapiens; experiment: Inhibition of recombinant human Flt4 V1128L/H1146R mutant (800 to end residues) at 10 uM using GGEEEEYFELVKKKK as substrate measured after 40 mins in presence of [gamma33P]ATP by scintillation counting method

Sequence of TGF-beta receptor type-2 (Homo sapiens) (P37173 whole entry, the tested form may be a part): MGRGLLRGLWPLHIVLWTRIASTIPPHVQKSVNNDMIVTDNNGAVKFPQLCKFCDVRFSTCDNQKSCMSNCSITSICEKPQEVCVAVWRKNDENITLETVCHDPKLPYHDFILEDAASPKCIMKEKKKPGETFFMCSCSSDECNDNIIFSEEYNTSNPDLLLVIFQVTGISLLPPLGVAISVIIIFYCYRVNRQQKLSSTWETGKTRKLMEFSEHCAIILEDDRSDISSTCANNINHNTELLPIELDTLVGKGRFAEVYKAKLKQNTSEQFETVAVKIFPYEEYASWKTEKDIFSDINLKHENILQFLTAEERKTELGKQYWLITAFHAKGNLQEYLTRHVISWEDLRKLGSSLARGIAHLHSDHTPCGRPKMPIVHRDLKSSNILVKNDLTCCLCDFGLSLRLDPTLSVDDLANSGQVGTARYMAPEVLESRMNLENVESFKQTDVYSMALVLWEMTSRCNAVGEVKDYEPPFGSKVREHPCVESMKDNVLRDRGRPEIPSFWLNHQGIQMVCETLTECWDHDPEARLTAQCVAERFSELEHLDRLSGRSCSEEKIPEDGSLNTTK
Sequence of Histone acetyltransferase KAT2A (Q92830 2-837 limits assumed): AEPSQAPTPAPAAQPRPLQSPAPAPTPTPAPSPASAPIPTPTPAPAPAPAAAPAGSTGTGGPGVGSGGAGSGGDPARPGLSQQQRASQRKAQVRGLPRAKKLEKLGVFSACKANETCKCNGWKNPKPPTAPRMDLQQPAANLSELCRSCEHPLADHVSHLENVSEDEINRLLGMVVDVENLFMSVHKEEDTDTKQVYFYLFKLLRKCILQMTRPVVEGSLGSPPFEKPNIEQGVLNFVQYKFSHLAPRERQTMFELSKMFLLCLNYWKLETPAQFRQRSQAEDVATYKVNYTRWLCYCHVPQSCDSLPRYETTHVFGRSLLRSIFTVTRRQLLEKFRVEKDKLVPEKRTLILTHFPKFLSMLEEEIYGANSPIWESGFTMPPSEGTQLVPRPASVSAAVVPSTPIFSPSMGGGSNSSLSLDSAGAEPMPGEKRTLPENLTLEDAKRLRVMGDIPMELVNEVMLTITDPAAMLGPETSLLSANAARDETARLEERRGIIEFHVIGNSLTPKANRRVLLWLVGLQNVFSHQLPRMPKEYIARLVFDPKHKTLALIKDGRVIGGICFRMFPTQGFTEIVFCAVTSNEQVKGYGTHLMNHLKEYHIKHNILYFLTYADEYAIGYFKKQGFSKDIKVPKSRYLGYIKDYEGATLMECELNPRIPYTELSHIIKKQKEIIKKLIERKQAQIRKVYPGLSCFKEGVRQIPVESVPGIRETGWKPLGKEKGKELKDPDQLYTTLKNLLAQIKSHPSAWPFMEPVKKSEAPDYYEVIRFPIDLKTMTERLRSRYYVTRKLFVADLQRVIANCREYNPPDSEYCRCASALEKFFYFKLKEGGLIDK
Sequence of Ribosomal protein S6 kinase alpha-2 (Homo sapiens) (Q15349 whole entry): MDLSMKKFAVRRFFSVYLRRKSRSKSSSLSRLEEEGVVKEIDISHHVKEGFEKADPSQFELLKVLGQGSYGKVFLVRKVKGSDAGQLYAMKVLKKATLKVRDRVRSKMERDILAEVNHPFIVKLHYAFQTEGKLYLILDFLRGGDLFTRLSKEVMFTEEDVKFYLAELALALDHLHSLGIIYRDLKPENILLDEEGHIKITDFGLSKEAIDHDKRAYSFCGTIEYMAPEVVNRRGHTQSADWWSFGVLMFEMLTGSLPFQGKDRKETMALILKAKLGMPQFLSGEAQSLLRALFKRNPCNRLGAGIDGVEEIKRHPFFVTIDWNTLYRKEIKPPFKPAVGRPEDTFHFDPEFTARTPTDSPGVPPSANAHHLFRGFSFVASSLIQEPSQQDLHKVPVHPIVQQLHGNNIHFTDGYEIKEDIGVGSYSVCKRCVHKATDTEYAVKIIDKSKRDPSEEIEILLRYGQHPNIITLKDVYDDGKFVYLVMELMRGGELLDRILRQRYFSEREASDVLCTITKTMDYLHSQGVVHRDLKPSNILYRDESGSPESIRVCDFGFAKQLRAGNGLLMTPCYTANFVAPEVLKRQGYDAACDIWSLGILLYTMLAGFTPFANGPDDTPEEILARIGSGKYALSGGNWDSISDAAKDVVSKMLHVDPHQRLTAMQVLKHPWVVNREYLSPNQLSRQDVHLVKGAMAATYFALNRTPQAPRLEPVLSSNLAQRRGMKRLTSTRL
Sequence of Macrophage-stimulating protein receptor (Homo sapiens) (Q04912 25-304 limits assumed): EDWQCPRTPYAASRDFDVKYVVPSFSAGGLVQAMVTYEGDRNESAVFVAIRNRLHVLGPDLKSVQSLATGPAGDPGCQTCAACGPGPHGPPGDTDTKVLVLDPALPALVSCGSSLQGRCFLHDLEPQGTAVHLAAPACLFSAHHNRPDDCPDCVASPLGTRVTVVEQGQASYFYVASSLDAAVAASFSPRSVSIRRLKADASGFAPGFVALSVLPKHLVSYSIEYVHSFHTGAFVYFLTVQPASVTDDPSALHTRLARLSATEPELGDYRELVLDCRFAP
Sequence of Macrophage-stimulating protein receptor (Homo sapiens) (Q04912 310-1400 limits assumed): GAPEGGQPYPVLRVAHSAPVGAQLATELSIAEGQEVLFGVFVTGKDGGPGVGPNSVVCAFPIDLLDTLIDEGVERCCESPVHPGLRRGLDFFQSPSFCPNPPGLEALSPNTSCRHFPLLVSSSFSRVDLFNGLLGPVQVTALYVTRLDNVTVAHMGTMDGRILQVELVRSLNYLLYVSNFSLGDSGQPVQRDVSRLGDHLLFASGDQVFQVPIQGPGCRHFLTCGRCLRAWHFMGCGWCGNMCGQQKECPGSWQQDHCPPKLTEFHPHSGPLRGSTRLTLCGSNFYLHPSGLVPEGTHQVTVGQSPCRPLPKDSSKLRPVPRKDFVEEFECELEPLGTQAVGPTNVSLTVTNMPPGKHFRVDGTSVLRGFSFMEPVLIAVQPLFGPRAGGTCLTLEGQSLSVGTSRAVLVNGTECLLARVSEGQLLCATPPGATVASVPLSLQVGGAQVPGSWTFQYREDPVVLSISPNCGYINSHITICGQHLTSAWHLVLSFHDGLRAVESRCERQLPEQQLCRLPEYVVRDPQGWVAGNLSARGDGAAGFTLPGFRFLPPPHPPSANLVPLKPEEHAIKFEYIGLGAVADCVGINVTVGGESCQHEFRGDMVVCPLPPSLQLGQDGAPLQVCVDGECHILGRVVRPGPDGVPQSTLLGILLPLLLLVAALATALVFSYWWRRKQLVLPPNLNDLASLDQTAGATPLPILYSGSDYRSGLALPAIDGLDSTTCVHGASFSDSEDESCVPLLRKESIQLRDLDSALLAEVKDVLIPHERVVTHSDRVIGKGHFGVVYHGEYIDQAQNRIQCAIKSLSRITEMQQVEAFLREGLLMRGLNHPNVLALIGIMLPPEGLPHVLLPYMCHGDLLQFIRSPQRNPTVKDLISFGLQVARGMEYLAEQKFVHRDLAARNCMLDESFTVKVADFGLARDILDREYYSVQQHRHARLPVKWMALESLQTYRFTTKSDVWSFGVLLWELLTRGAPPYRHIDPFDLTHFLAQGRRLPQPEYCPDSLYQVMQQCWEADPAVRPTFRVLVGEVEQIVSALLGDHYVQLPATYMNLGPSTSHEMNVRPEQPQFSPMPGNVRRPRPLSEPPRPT
Sequence of Tyrosine-protein kinase ABL1 (Homo sapiens) (P00519 whole entry): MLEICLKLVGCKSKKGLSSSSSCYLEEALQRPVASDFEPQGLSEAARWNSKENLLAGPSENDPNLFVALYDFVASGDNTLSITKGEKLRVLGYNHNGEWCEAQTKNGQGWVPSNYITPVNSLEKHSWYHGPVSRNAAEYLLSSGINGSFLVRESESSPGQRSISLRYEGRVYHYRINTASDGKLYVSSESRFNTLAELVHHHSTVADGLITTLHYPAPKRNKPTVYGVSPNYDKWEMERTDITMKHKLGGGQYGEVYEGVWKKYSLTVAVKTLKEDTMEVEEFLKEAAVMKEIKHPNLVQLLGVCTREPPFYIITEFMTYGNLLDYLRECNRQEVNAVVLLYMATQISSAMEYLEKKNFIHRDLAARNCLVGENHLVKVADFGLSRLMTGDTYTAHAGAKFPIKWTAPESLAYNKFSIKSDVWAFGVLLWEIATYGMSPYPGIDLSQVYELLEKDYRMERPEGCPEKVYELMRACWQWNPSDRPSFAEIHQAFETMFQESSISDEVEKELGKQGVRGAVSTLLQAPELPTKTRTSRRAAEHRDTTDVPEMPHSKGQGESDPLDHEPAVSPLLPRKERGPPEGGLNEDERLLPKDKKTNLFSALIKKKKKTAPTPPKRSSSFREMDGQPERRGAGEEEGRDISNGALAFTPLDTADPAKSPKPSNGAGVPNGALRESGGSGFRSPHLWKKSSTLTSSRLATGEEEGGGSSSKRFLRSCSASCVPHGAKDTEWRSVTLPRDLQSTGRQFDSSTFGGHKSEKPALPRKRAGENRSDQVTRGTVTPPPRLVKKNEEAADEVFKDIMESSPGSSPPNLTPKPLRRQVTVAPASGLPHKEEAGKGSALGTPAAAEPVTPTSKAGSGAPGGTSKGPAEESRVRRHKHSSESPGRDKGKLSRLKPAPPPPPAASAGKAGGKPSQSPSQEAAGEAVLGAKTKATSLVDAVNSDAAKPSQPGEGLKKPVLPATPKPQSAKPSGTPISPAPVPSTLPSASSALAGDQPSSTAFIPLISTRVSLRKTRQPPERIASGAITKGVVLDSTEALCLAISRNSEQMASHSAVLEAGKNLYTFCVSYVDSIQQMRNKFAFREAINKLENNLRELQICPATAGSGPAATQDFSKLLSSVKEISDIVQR

CN1C[C@H](Nc2nc3cc[nH]c3c(=O)n2C)C[C@H](c2ccc3c(c2)OCCO3)C1
inhibition [1]: inactive | inhibition [2]: inactive | inhibition [3]: inactive | inhibition [4]: inactive | inhibition [5]: inactive | inhibition (Homo sapiens [6]): inactive | Activity [7]: inactive | inhibition [8]: inactive | inhibition [9]: inactive | inhibition [10]: inactive | inhibition [11]: inactive | inhibition [12]: inactive | Activity [13]: Active | inhibition [14]: inactive | inhibition [15]: inactive | inhibition [16]: inactive | inhibition [17]: inactive | inhibition [18]: inactive | inhibition [19]: inactive | inhibition (Homo sapiens [20]): inactive
